The source made the active and inactive calls. No cut-off for these calls is given here.
Columns and labels:
Procathepsin L [1] = molecular target: T1, Procathepsin L (Homo sapiens, UniProt P07711); conditions: dose 6.25 nM, time 15.0 min
Target sequence in this assay (P07711 114-333 limits assumed): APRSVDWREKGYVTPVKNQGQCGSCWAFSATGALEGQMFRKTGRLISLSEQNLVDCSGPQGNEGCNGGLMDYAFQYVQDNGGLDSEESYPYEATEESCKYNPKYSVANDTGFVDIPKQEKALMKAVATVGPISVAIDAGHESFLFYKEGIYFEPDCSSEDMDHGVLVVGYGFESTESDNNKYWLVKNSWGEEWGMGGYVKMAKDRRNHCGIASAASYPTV

Cathepsin B [2] = molecular target: T2, Cathepsin B (Homo sapiens, UniProt P07858); test: Inhibition of cathepsin B (unknown origin) using Cbz-Phe-Arg-AMC as substrate preincubated for 5 mins followed by substrate addition and measured after 10 mins by fluorometric assay
Outline: (§1)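 Cathepsin B solution (0.2 ng/µL) or cathepsin L solution (0.02 ng/µL) preincubated with compound at 40 °C for 5 min. Equal volume of pre-warmed Cbz-Phe-Arg-AMC solution added (40 µM for B, 80 µM for L). AMC fluorescence (ex 380/em 460 nm) read continuously for 10 min. Triplicates, two independent experiments, mean ± SEM.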

Cathepsin B [3] = molecular target: T2, Cathepsin B; conditions: dose 6.25 nM, time 15.0 min
Procathepsin L [4] = molecular target: T1, Procathepsin L; test: Inhibition of cathepsin L (unknown origin) using Cbz-Phe-Arg-AMC as substrate preincubated for 5 mins followed by substrate addition and measured after 10 mins by fluorometric assay
Outline: as §1
Target sequence in this assay (P07711 whole entry): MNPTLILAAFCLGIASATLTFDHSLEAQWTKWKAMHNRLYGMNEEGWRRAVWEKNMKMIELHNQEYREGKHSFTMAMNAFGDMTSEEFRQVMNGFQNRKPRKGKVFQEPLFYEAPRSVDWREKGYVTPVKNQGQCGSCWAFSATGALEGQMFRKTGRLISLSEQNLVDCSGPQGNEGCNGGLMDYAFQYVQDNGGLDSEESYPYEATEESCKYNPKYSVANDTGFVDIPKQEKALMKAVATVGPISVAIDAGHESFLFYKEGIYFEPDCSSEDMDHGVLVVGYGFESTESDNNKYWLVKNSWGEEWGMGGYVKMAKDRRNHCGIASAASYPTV

Q: What does the source list for `CC(C)C[C@H](NC(=O)[C@H]1O[C@@H]1C(=O)O)C(=O)NCCCCN=C(N)N` [E-64]?
A: inhibition (Procathepsin L [1]): Active; IC50 (Cathepsin B [2]): 4.6 nM; inhibition (Cathepsin B [3]): Active; IC50 (Procathepsin L [4]): 2.3 nM

From ChEMBL document CHEMBL5107962, “Covalent sortase A inhibitor ML346 prevents Staphylococcus aureus infection of Galleria mellonella” (RSC Med Chem, 2022)
